Reference: publication PMC4210126 (ACS Chemical Neuroscience, 2014)

Experiments:
[1] = Measurement of LogD; format: physicochemical; conditions: n-octanol/sodium phosphate buffer, pH 7.4
Method in brief: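 Partition of each carbon-11-labelled test compound between n-octanol and sodium phosphate buffer (pH 7.4), run at room temperature. Radioactivity distribution between the phases gives logD.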

[2] = biological target: human HAB TSPO (Homo sapiens, UniProt P30536); format: binding; conditions: pKi – logD for human cerebellum HAB
Chain of human HAB TSPO (P30536 whole entry): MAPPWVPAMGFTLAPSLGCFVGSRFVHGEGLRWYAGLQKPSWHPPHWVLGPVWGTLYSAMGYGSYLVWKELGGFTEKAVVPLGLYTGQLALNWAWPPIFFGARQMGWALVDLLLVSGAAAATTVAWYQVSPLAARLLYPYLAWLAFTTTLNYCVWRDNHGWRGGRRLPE

Compound: CCC(C)N(C)C(=O)c1cc2ccccc2c(-c2ccccc2Cl)n1 (centres unmarked) [Ligand 1]
- logD [1]: 3.97 ± 0.18
- LipE [2]: 4.37
